Assay results from ChEMBL document CHEMBL1949567, “Novel synthesis and biological evaluation of enigmols as therapeutic agents for treating prostate cancer” (ACS Med Chem Lett, 2011).
Calls of active or inactive are those of the source. No cut-off for these calls is given here.

Columns and labels:
[1] = tested on: PC-3; experiment: Anticancer activity against androgen insensitive human PC3 cells xenografted nude mouse model assessed as decrease in tumor growth rate administered at 15 mg/kg, ip administered once in a week on day 22 to day 29 after implantation relative to control; format: functional, organism-based; set-up: dose 15 mg/kg
How it was run: (§1)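 Nude mice bearing PC-3 xenografts (n = 15). Daily oral gavage at 10 mg/kg from Day 22 to Day 34 after implantation. Docetaxel 15 mg/kg or vehicle given i.p. on Days 22 and 29, alone or combined with gavage. Tumor growth and body weight followed. Growth analysed by mixed model for repeated measurements, weights by ANOVA.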

[2] = tested on: LNCaP; experiment: Cytotoxicity against human LNCAP cells after 24 hrs by WST-1 assay; format: functional, cell-based
How it was run: (§2)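 PC-3 (androgen-independent) and LNCaP (androgen-sensitive) prostate cancer cells treated for 24 h. Cytotoxicity read by WST-1 assay. IC50 calculated from the resulting data.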

[3] = tested on: PC-3; experiment: Cytotoxicity against human PC3 cells after 24 hrs by WST-1 assay; format: functional, cell-based; settings: PC-3, 24 h; how it was run: as §2
[4] = tested on: PC-3; experiment: Anticancer activity against androgen insensitive human PC3 cells xenografted nude mouse model assessed as decrease in tumor growth rate administered at 10 mg/kg, po once daily administered from day 16 after implantation; format: functional, organism-based; set-up: dose 10 mg/kg
How it was run: (§3)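 Nude mice bearing established PC-3 tumors (n = 10) given 10 mg/kg daily by oral gavage from day 16 after implantation, with vehicle controls. Tumor growth and body weight measured over time. Growth rates compared by mixed model for repeated measurements, weights by ANOVA.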

[5] = tested on: Mus musculus; experiment: Toxicity in androgen insensitive human PC3 cells xenografted nude mouse model assessed as body weight change administered at 10 mg/kg, po once daily administered from day 16 after implantation; format: organism-based, PC-3; set-up: dose 10 mg/kg, route oral; settings: in vivo; how it was run: as §3
[6] = Tmax in CD-1/Swiss Webster mouse at 30 mg/kg, po by LC/MS/MS analysis; format: ADME, organism-based; set-up: dose 30 mg/kg, route oral; settings: in vivo
How it was run: (§4)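 Outbred male Swiss Webster or CD-1 mice, n = 3 per time point, single oral dose of 10 or 30 mg/kg in 10% ethanol/90% olive oil given at 5 mL/kg. Blood drawn from submandibular vein or retro-orbital plexus at set time points. PK parameters calculated from mean plasma concentrations (nM).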

[7] = Tmax in CD-1/Swiss Webster mouse at 10 mg/kg, po by LC/MS/MS analysis; format: ADME, organism-based; set-up: dose 10 mg/kg, route oral; settings: in vivo; how it was run: as §4
[8] = Cmax in CD-1/Swiss Webster mouse at 10 mg/kg, po by LC/MS/MS analysis; format: ADME, organism-based; set-up: dose 10 mg/kg, route oral; settings: in vivo; how it was run: as §4
[9] = Cmax in CD-1/Swiss Webster mouse at 30 mg/kg, po by LC/MS/MS analysis; format: ADME, organism-based; set-up: dose 30 mg/kg, route oral; settings: in vivo; how it was run: as §4
[10] = Half life in CD-1/Swiss Webster mouse at 10 mg/kg, po by LC/MS/MS analysis; format: ADME, organism-based; set-up: dose 10 mg/kg, route oral; settings: in vivo; how it was run: as §4
[11] = Half life in CD-1/Swiss Webster mouse at 30 mg/kg, po by LC/MS/MS analysis; format: ADME, organism-based; set-up: dose 30 mg/kg, route oral; settings: in vivo; how it was run: as §4
[12] = AUC (0 to t) in CD-1/Swiss Webster mouse at 10 mg/kg, po by LC/MS/MS analysis; format: ADME, organism-based; set-up: dose 10 mg/kg, route oral; settings: plasma; how it was run: as §4
[13] = AUC (0 to t) in CD-1/Swiss Webster mouse at 30 mg/kg, po by LC/MS/MS analysis; format: ADME, organism-based; set-up: dose 30 mg/kg, route oral; settings: plasma; how it was run: as §4
[14] = AUC (0 to infinity) in CD-1/Swiss Webster mouse at 10 mg/kg, po by LC/MS/MS analysis; format: ADME, organism-based; set-up: time infinity, dose 10 mg/kg, route oral; settings: plasma; how it was run: as §4
[15] = AUC (0 to infinity) in CD-1/Swiss Webster mouse at 30 mg/kg, po by LC/MS/MS analysis; format: ADME, organism-based; set-up: time infinity, dose 30 mg/kg, route oral; settings: plasma; how it was run: as §4
[16] = Apparent volume of distribution during terminal phase in CD-1/Swiss Webster mouse at 10 mg/kg, po by LC/MS/MS analysis; format: ADME, organism-based; set-up: dose 10 mg/kg, route oral; settings: in vivo, read-out: Vz/F; how it was run: as §4
[17] = tested on: Mus musculus; experiment: (§5) Apparent volume of distribution during terminal phase in CD-1/Swiss Webster mouse at 30 mg/kg, po by LC/MS/MS analysis; format: ADME, organism-based; set-up: dose 30 mg/kg, route oral; settings: in vivo; how it was run: as §4
[18] = Apparent oral clearance in CD-1/Swiss Webster mouse at 10 mg/kg, po by LC/MS/MS analysis; format: ADME, organism-based; set-up: dose 10 mg/kg, route oral; settings: in vivo; how it was run: as §4
[19] = Apparent oral clearance in CD-1/Swiss Webster mouse at 30 mg/kg, po by LC/MS/MS analysis; format: ADME, organism-based; set-up: dose 30 mg/kg, route oral; settings: in vivo; how it was run: as §4
[20] = Drug uptake in rat prostate tissue at 100 mg/kg, po; format: ADME, organism-based, Prostate gland; set-up: dose 100 mg/kg, route oral; settings: in vivo, read-out: Drug uptake
[21] = tested on: LNCaP; experiment: Anticancer activity against androgen sensitive human LNCAP cells xenografted nude mouse model assessed as reduction in tumor growth rate administered at 10 mg/kg, po once daily after day 14 of implantation measured on day 36 relative to control; format: functional, organism-based; set-up: dose 10 mg/kg
How it was run: (§6)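 Nude mice bearing palpable subcutaneous LNCaP tumors (n = 10–12 per group). Castration or sham surgery on Day 13 after implantation. Daily oral gavage of 10 mg/kg or vehicle from Day 14. Tumor growth followed over time and body weights monitored. Controls sacrificed Day 36 for tumor burden; some groups continued longer. Growth analysed by mixed model for repeated measurements, weights by ANOVA.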

[22] = tested on: LNCaP; experiment: Anticancer activity in androgen sensitive human LNCAP cells xenografted castrated mouse model assessed as reduction in tumor growth rate administered at 10 mg/kg, po once daily from day 14 after implantation measured on day 38 relative to control; format: functional, organism-based; set-up: dose 10 mg/kg; how it was run: as §6
[23] = tested on: PC-3; experiment: Anticancer activity against androgen insensitive human PC3 cells xenografted nude mouse model assessed as decrease in tumor growth rate administered at 10 mg/kg, po once daily administered from day 22 to day 34 after implantation relative to control; format: functional, organism-based; set-up: dose 10 mg/kg; how it was run: as §1
[24] = tested on: PC-3; experiment: Anticancer activity against androgen insensitive human PC3 cells xenografted nude mouse model assessed as decrease in tumor growth rate administered at 10 mg/kg, po once daily administered from day 22 to day 34 after implantation coadministered with docetaxel relative to control; format: functional, organism-based; set-up: dose 10 mg/kg; how it was run: as §1
[25] = tested on: Mus musculus; experiment: Toxicity in androgen sensitive human LNCAP cells xenografted nude mouse model assessed as body weight change at 10 mg/kg, po once daily after day 14 of implantation; format: organism-based; set-up: dose 10 mg/kg, route oral; settings: in vivo; how it was run: as §6
[26] = tested on: Mus musculus; experiment: Toxicity in androgen sensitive human LNCAP cells xenografted castrated mouse model assessed as body weight change at 10 mg/kg, po once daily after day 14 of implantation; format: organism-based; set-up: dose 10 mg/kg, route oral; settings: in vivo; how it was run: as §6
[27] = tested on: Mus musculus; experiment: Toxicity in androgen insensitive human PC3 cells xenografted nude mouse model assessed as body weight change administered at 10 mg/kg, po once daily administered from day 22 to day 34 after implantation; format: organism-based, PC-3; set-up: dose 10 mg/kg, route oral; settings: in vivo; how it was run: as §1
[28] = tested on: PC-3; experiment: Anticancer activity against androgen insensitive human PC3 cells xenografted nude mouse model assessed as decrease in tumor growth rate administered at 10 mg/kg, po once daily administered from day 16 after implantation
[29] = as §5; format: ADME, organism-based; set-up: dose 30 mg/kg, route oral; settings: CD-1/Swiss Webster, in vivo, read-out: Vz/F; how it was run: as §4

SMILES | IC50 [2] | IC50 [3] | Activity [4] | Activity [5] | Tmax [6] | Tmax [7] | Cmax [8] | Cmax [9] | half-life [10] | half-life [11] | AUC(0-t) [12] | AUC(0-t) [13] | AUC(0-inf) [14] | AUC(0-inf) [15] | Vd/F [16] | CL/F [18] | CL/F [19] | also measured
CC(=O)O[C@@]12CO[C@@H]1C[C@H](O)[C@@]1(C)C(=O)[C@H](O)C3=C(C)[C@@H](OC(=O)[C@H](O)[C@@H](NC(=O)OC(C)(C)C)c4ccccc4)C[C@@](O)([C@@H](OC(=O)c4ccccc4)[C@H]21)C3(C)C | – | – | – | – | – | – | – | – | – | – | – | – | – | – | – | – | – | Activity [1]: Active
CCCCCCCCCCCCC[C@@H](O)C[C@H](O)[C@H](C)N | 9.7 µM | 10.2 µM | Active | 0.3% | – | – | – | – | – | – | – | – | – | – | – | – | – | –
CCCCCCCCCCCCC[C@H](O)C[C@H](O)[C@H](C)N [ENIGMOL] | 9.7 µM | 10.3 µM | Active | – | 2 h | 2 h | 137 nM | 705 nM | 11 h | 5 h | 1.88 µM·h | 5.96 µM·h | 2.54 µM·h | 6.96 µM·h | 211 L/kg | 217 mL/min/kg | 233 mL/min/kg | Vz/F [17]: 107 L/kg; concentration [20]: 10000 nM; Activity [21]: Active; Activity [22]: Active; Activity [23]: Active; Activity [24]: Active; Activity [25]: < 6%; Activity [26]: < 6%; Activity [27]: 0.3%; Activity [28]: Active
CCCCCCCCCCCCC[C@H](O)C[C@@H](O)[C@H](C)N | 5 µM | 9.7 µM | Active | 0.3% | – | – | – | – | – | – | – | – | – | – | – | – | – | –
CCCCCCCCCCCCC[C@H](O)C[C@H](O)[C@H](C)NC | 25 µM | 10.5 µM | – | – | 2 h | 4 h | 232 nM | 1120 nM | 15 h | 12 h | 3.86 µM·h | 13.6 µM·h | 5.99 µM·h | 17.9 µM·h | 117 L/kg | 83.3 mL/min/kg | 83.3 mL/min/kg | Vd/F [29]: 90 L/kg
CCCCCCCCCCCCC[C@@H](O)C[C@@H](O)[C@H](C)N | 50 µM | 49.3 µM | – | – | – | – | – | – | – | – | – | – | – | – | – | – | – | –
